The values below come from ChEMBL document CHEMBL1817571, “Design and synthesis of new prostaglandin D₂ receptor antagonists” (Bioorg Med Chem, 2011).

Some results are limits rather than exact numbers.

As a reminder, the Ki is a dissociation constant, usually derived from enzyme kinetics or from competition with a known ligand. What is called clearance is the rate of elimination divided by the concentration. A low value points to inefficient removal. A word on the IC50: it is the point on the concentration scale where inhibition reaches its midpoint. Usually Cmax stands for the highest concentration seen after dosing. A word on the half-life: it is the time needed for the level to fall by half in the phase considered. In general, AUC(0-inf) refers to the area under the concentration-time curve extrapolated to infinity. A high value points to high exposure. Broadly, the AUC(0-t) is the area under the concentration-time curve up to a stated or last time point. Higher therefore signals high exposure.

Series [1] addresses Prostacyclin receptor (Homo sapiens, UniProt P43119). Description: Displacement of [3H]Iloprost from human prostanoid IP receptor expressed in CHO cells after 30 mins by liquid scintillation counting. In general terms: Displacement assays read how much labelled ligand stays bound in the presence of the test substance.
Series [2] is described as follows: Volume of distribution at steady state in rat at 1 mg/kg, iv. Type of series: ADME, organism-based. The arrangement: dose 1 mg/kg, route intravenous. As to conditions: in vivo, read-out: Vdss. In short, it runs like this:
(§1)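 Fasted male rats (n = 3) received 1 mg/kg iv or 10 mg/kg po. Jugular vein blood was drawn with a heparinized syringe at pre-dose and 2 (iv only), 5, 15 and 30 min, and 1, 2, 4, 6 and 8 h. Plasma was obtained by centrifugation at 4 °C and stored at −80 °C. AUC, Cmax, T1/2, Vss and CL came from the plasma concentration–time course. BA was derived from dose-normalized AUCpo/AUCiv.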

Series [3] can be described thus: Total clearance in rat at 1 mg/kg, iv. The format is ADME, organism-based. More on the design: dose 1 mg/kg, route intravenous. As to conditions: in vivo. In short, it runs like this: as §1
In series [4] the target is T1, Prostaglandin E2 receptor EP1 subtype (Mus musculus, UniProt P35375).
T1 sequence (P35375 whole entry): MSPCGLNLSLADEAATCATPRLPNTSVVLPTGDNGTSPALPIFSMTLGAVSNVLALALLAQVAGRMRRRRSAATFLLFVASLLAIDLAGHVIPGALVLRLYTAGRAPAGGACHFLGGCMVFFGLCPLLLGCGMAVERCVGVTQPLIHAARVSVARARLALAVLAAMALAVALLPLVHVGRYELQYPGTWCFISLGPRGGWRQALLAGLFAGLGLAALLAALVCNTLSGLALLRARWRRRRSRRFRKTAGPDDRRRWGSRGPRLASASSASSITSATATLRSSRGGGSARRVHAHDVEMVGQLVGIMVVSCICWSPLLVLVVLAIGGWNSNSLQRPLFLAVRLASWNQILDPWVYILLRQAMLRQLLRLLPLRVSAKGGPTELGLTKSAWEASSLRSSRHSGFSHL
As to the kind of experiment: Displacement of [3H]PGE2 from mouse prostaglandin EP1 receptor expressed in CHO cells after 20 mins by liquid scintillation counting.

Series [5] deals with Prostaglandin E2 receptor EP2 subtype (Mus musculus, UniProt Q62053). As to the kind of experiment: Displacement of [3H]PGE2 from mouse prostaglandin EP2 receptor expressed in CHO cells after 60 mins by liquid scintillation counting. The format is cell-based. In short, it runs like this: (§2)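 Membranes came from CHO cells stably expressing mEP1, EP2, EP3 or EP4. They were incubated with 2.5 nM [3H]PGE2 and graded test concentrations in 10 mM KH2PO4–KOH (1 mM EDTA, 10 mM MgCl2, 100 mM NaCl, pH 6.0) at room temperature, 20 min for EP1 and 60 min for EP2–4. Reactions were filtered on GF/B, washed with ice-cold buffer, and counted by scintillation. IC50 came by regression, with Ki via Cheng–Prusoff.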

Series [6] deals with T2, Prostaglandin D2 receptor (Mus musculus, UniProt P70263).
T2 sequence (P70263 whole entry): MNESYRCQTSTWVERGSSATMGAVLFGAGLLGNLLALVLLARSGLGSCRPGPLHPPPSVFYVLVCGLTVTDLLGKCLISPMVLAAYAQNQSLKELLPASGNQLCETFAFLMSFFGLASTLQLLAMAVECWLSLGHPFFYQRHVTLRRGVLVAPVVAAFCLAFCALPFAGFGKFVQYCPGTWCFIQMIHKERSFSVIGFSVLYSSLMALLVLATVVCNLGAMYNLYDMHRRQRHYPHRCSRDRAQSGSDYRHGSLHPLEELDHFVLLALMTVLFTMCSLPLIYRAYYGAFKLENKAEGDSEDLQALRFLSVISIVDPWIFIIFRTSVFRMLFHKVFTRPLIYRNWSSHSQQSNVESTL
Description: Antagonist activity at mouse prostanoid DP receptor expressed in CHO cells assessed as inhibition of PGD2-induced intracellular cAMP production. Type of series: functional, cell-based. In short, it runs like this:
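CHO-mDP cells were seeded at 1×10^5 cells/well and grown 2 days. They were preincubated about 10 min at 37 °C in MEM with 2 µM diclofenac, then about 10 min in MEM with 0.1% BSA, 1 mM IBMX and 2 µM diclofenac. Test compounds at various concentrations plus 10 nM PGD2 were then added for 10 min at 37 °C. Reactions were stopped with 10% TCA, extracted with tri-n-octylamine/chloroform, and cAMP was measured by EIA.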
For orientation: cAMP levels reflect the balance of adenylyl cyclase and phosphodiesterase activity.

The target in series [7] is T2, Prostaglandin D2 receptor. Description: Displacement of [3H]PGD2 from mouse prostanoid DP receptor expressed in CHO cells after 20 mins by liquid scintillation counting.
In series [8] the target is Prostaglandin E2 receptor EP4 subtype (Mus musculus, UniProt P32240). Description: Displacement of [3H]PGE2 from mouse prostaglandin EP4 receptor expressed in CHO cells after 60 mins by liquid scintillation counting. Type of series: cell-based. Put shortly:
as §2

Series [9] has as its target T3, Prostaglandin E2 receptor EP3 subtype (Mus musculus, UniProt P30557).
T3 sequence (P30557 whole entry): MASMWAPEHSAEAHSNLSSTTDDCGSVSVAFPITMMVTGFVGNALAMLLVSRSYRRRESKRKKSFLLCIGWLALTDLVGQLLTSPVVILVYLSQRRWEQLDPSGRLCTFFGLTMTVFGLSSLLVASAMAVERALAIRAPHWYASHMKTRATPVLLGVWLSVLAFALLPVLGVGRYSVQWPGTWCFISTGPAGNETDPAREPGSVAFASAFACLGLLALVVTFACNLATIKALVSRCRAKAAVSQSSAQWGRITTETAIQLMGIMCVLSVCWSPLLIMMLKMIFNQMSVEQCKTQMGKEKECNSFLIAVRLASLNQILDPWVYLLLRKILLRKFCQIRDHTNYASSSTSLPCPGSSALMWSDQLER
As to the kind of experiment: Displacement of [3H]PGE2 from mouse prostaglandin EP3alpha receptor expressed in CHO cells after 60 mins by liquid scintillation counting. The format is cell-based. In short, it runs like this: as §2

Series [10] in a line: Cmax in rat at 10 mg/kg, po. The conditions noted are these: in vivo. The arrangement: dose 10 mg/kg, route oral. Type of series: ADME, organism-based. Put shortly: as §1
Series [11] in a line: Half life in rat at 1 mg/kg, iv. As to conditions: in vivo. Type of series: ADME, organism-based. The arrangement: dose 1 mg/kg, route intravenous. Put shortly: as §1
The nature of series [12]: Half life in rat at 10 mg/kg, po. The format is ADME, organism-based. More on the design: dose 10 mg/kg, route oral. The conditions noted are these: in vivo. In short, it runs like this: as §1
Series [13] is described as follows: Oral bioavailability in rat at 10 mg/kg. Type of series: ADME, organism-based. The conditions noted are these: in vivo. In short, it runs like this:
as §1

A short description of series [14]: AUC (infinity) in rat at 10 mg/kg, po. As to conditions: plasma. More on the design: time infinity, dose 10 mg/kg, route oral. The format is ADME, organism-based. In short, it runs like this: as §1
Series [15] is described as follows: AUC (infinity) in rat at 1 mg/kg, iv. Type of series: ADME, organism-based. More on the design: time infinity, dose 1 mg/kg, route intravenous. The conditions noted are these: plasma. In short, it runs like this: as §1
Series [16] concerns the target Prostaglandin F2-alpha receptor (Mus musculus, UniProt P43117). As to the kind of experiment: Displacement of [3H]PGF2alpha from mouse prostanoid FP receptor expressed in CHO cells after 60 mins by liquid scintillation counting. The format is cell-based. Put shortly: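 CHO-mFP membranes were incubated with 2.5 nM [3H]PGF2α and varied test concentrations in 10 mM KH2PO4–KOH, 1 mM EDTA, 10 mM MgCl2, 100 mM NaCl, pH 6.0, for 60 min at room temperature. Samples were then filtered on GF/B, washed with ice-cold phosphate/NaCl buffer, and counted by scintillation. IC50 came from the regression curve, and Ki = IC50/(1+[L]/Kd).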

The nature of series [17]: AUClast in rat at 1 mg/kg, iv. As to conditions: plasma. More on the design: time 0 - last, dose 1 mg/kg, route intravenous. Type of series: ADME, organism-based. Put shortly:
as §1

Series [18] deals with T4, Thromboxane A2 receptor (Homo sapiens, UniProt P21731).
T4 sequence (P21731 whole entry): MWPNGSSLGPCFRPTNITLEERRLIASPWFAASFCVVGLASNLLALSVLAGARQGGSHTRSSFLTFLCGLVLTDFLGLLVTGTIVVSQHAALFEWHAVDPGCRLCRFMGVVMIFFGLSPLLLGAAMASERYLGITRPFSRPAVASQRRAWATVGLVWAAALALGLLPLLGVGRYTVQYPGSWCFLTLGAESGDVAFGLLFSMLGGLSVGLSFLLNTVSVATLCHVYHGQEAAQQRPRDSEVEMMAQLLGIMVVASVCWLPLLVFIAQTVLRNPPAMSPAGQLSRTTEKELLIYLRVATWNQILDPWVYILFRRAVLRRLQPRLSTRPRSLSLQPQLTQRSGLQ
As to the kind of experiment: Displacement of [3H]-SQ29548 from human prostanoid TP receptor expressed in CHO cells after 30 mins by liquid scintillation counting.

Series [19] in a line: AUClast in rat at 10 mg/kg, po. Type of series: ADME, organism-based. The arrangement: dose 10 mg/kg, route oral, time 0 - last. As to conditions: plasma. Put shortly: as §1
Series [20] deals with T1, Prostaglandin E2 receptor EP1 subtype. Description: Displacement of [3H]PGE2 from mouse prostaglandin EP1 receptor expressed in CHO cells after 60 mins by liquid scintillation counting. Type of series: cell-based.

Chain of Prostacyclin receptor (P43119 whole entry): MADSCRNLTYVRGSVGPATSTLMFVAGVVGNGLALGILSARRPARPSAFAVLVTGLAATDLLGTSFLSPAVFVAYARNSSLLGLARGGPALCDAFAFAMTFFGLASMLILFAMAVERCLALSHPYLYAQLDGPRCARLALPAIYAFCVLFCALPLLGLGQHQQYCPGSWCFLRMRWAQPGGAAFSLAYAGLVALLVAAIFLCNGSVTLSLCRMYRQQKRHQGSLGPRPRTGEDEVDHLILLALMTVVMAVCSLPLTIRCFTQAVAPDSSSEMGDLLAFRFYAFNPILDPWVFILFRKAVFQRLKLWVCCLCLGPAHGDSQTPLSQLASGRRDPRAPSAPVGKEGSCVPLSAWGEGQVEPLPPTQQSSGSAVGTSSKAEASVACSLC
Chain of Prostaglandin E2 receptor EP2 subtype (Q62053 whole entry): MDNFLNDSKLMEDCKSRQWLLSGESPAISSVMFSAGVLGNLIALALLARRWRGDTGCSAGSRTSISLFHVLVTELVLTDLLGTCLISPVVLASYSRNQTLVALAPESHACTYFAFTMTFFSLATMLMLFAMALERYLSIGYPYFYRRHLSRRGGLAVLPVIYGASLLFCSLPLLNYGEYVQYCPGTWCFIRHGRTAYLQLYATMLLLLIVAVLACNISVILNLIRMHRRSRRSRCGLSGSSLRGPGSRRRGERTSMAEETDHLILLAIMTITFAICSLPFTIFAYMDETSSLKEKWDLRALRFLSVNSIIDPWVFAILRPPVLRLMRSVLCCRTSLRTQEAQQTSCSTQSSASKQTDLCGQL
Chain of Prostaglandin E2 receptor EP4 subtype (P32240 whole entry): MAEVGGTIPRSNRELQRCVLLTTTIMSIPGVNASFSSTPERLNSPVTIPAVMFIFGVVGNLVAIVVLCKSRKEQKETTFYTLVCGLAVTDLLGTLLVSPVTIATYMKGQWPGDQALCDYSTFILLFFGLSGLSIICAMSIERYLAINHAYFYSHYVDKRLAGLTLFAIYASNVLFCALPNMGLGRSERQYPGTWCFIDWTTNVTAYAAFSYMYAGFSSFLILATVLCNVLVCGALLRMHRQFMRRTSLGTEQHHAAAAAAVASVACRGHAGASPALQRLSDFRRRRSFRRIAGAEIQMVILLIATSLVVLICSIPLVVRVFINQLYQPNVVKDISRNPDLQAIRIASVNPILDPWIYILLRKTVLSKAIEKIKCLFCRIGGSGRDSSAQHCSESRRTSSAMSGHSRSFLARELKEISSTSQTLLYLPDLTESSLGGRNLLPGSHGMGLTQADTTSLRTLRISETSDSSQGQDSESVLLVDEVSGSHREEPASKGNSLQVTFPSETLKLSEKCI
Chain of Prostaglandin F2-alpha receptor (P43117 whole entry): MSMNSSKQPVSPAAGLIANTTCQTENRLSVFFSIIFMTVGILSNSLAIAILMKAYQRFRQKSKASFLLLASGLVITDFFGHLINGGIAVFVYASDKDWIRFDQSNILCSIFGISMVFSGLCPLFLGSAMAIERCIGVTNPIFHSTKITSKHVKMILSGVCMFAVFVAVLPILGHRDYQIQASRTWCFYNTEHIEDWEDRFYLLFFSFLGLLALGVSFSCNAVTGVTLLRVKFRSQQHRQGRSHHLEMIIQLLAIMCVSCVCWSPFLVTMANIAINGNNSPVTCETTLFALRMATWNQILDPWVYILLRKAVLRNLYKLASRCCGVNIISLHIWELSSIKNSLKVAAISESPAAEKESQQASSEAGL

Take `CN1C[C@@H](COc2ccc(C(=O)Nc3cccc(CC(=O)O)c3)cc2)Oc2ccccc21`: the Ki is 6.4 µM in series [1]; 2100 nM in series [4]; 520 nM in [5]; 310 nM in [7]; over 10 µM in series [8]; over 10 µM in series [9]. For the same compound, the Vd in series [2] was 0.22 L/kg. This compound also displayed a clearance in series [3] of 25 mL/min/kg. In addition, in [6], the IC50 came to 220 nM. Also, the concentration in series [10] peaked (Cmax) at 4900 ng/mL. Moreover, the half-life in series [11] was 16.2 min; in series [12], 108 min. For the same compound, the bioavailability in series [13] was 119%. Further, the AUC(0-inf) came to 8000 ng·h/mL in series [14] and 670 ng·h/mL in series [15].
For `Cc1ccc(CC(=O)O)cc1NC(=O)c1ccc(OC[C@@H]2CN(C)c3ccccc3O2)cc1C`, the Ki in series [1] is 2.6 µM; in series [16], over 10 µM; in series [4], over 10000 nM; in series [5], 170 nM; in series [7] it was 31 nM; in series [8], over 10 µM. The Ki in [9] and in [18] was over 10 µM each time. The Vd in series [2] stood at 0.61 L/kg. Moreover, the clearance in series [3] stood at 3.3 mL/min/kg. For the same compound, in series [6], the IC50 was found to be 4.6 nM. The compound further returned a Cmax in [10] of 8700 ng/mL. Also, the results for the half-life in series [11] and in series [12] were 186 min and 312 min, respectively. Moreover, the AUC(0-t) in [17] is 4600 ng·h/mL; in series [19], 28800 ng·h/mL. The bioavailability in series [13] came out at 62%.
Turning to `CN1C[C@@H](COc2ccc(C(=O)Nc3cc(CC(=O)O)ccc3F)c(Cl)c2)Oc2ccccc21`, the Ki in series [1] is over 10 µM; in [20], over 10 µM; in [16], over 10 µM; in series [5], 22 nM; in series [7] it was 17 nM; in series [8], over 10 µM. The Ki in series [9] and in series [18] was over 10 µM in each case. Besides, the IC50 in series [6] turned out to be 7.4 nM.
